Laboratory results published in ChEMBL document CHEMBL1128718, “2-Substituted penems with amino acid-related side chains: synthesis and antibacterial activity of a new series of beta-lactam antibiotics” (1995).
Values after ≈ are worked out from the molar mass of the structure shown.

How the values were obtained:
Format in all cases: functional
Pseudomonas aeruginosa [1] = assay: In Vitro antibacterial activity against (Pa) Pseudomonas aeruginosa ATCC 27853
How it was run: (§1)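 Panel of standard ATCC strains plus modified strains: methicillin-resistant, hyperpermeable, β-lactamase-producing (TEM1, TEM2, SHV) and β-lactamase-lacking. MIC determined in Mueller Hinton 2 medium, inoculum 10⁴ cells/mL, incubated 24 h at 37 °C.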

Escherichia coli [2] = assay: In Vitro antibacterial activity against (Ec SHV) Escherichia coli […] strain; how it was run: as §1
Staphylococcus aureus [3] = assay: In vitro antibacterial activity against Sa(I) Staphylococcus aureus ATCC 29213
How it was run: (§2)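 MIC was determined in Mueller Hinton 2 medium with an inoculum of 10⁴ cells/mL and incubation for 24 h at 37 °C. Strains: Sa(I) is S. aureus ATCC 29213; Sa MR(I) is a heterogeneous methicillin-resistant S. aureus; Sa MR(II) is a homogeneous methicillin-resistant S. aureus.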

Escherichia coli [4] = assay: In Vitro antibacterial activity against (Ec DC2) hyperpermeable Escherichia coli strain; how it was run: as §1
Staphylococcus aureus [5] = assay: In vitro antibacterial activity against Sa MR(I) heterogeneous methicillin resistant Staphylococcus aureus; how it was run: as §2
Staphylococcus aureus [6] = assay: In vitro antibacterial activity against Sa MR(II) homogeneous methicillin resistant Staphylococcus aureus; how it was run: as §2
Staphylococcus aureus [7] = assay: In vitro antibacterial activity against Sa(II) Staphylococcus aureus ATCC 25923; how it was run: as §1
Pseudomonas aeruginosa [8] = assay: In Vitro antibacterial activity against (Pa G242) hyperpermeable Pseudomonas aeruginosa strain; how it was run: as §1
Pseudomonas aeruginosa [9] = assay: In Vitro antibacterial activity against (Pa) hyperpermeable Pseudomonas aeruginosa […] strain; how it was run: as §1
Escherichia coli [10] = assay: In Vitro antibacterial activity against (Ec) Escherichia coli ATCC 25922; how it was run: as §1
Enterococcus faecalis = assay: In Vitro antibacterial activity against (Ef) Enterococcus faecalis ATCC 29212; how it was run: as §1
Escherichia coli [11] = assay: In Vitro antibacterial activity against (Ec TEM2) Escherichia coli […] strain; how it was run: as §1
Escherichia coli [12] = assay: In Vitro antibacterial activity against (Ec TEM1) Escherichia coli […] strain; how it was run: as §1
Escherichia coli [13] = assay: In Vitro antibacterial activity against (Ec L) Escherichia coli […] strain; how it was run: as §1

| SMILES | MIC (Pseudomonas aeruginosa [1]) [µg/mL] | MIC (Escherichia coli [2]) [µg/mL] | MIC (Staphylococcus aureus [3]) [µg/mL] | MIC (Escherichia coli [4]) [µg/mL] | MIC (Staphylococcus aureus [5]) [µg/mL] | MIC (Staphylococcus aureus [6]) [µg/mL] | MIC (Staphylococcus aureus [7]) [µg/mL] | MIC (Pseudomonas aeruginosa [8]) [µg/mL] | MIC (Pseudomonas aeruginosa [9]) [µg/mL] | MIC (Escherichia coli [10]) [µg/mL] | MIC (Enterococcus faecalis) [µg/mL] | MIC (Escherichia coli [11]) [µg/mL] | MIC (Escherichia coli [12]) [µg/mL] | MIC (Escherichia coli [13]) [µg/mL] |
| --- | --- | --- | --- | --- | --- | --- | --- | --- | --- | --- | --- | --- | --- | --- |
| C[C@@H](O)[C@H]1C(=O)N2C(C(=O)O)=C(CN(C)C(CO)C(N)=O)S[C@H]12 (some centres not stated) | > 64 | 2 (≈ 5.79 µM) | 0.12 (≈ 0.347 µM) | 1 (≈ 2.9 µM) | 0.25 (≈ 0.724 µM) | 8 (≈ 23.2 µM) | 0.06 (≈ 0.174 µM) | 1 (≈ 2.9 µM) | 8 (≈ 23.2 µM) | 0.12 (≈ 0.347 µM) | 4 (≈ 11.6 µM) | 1 (≈ 2.9 µM) | 1 (≈ 2.9 µM) | 0.5 (≈ 1.45 µM) |
| C[C@@H](O)[C@H]1C(=O)N2C(C(=O)O)=C(CN3CC3C(N)=O)S[C@H]12 (some centres not stated) | > 64 | 4 (≈ 12.8 µM) | 0.5 (≈ 1.6 µM) | 4 (≈ 12.8 µM) | 0.25 (≈ 0.798 µM) | 8 (≈ 25.5 µM) | 0.25 (≈ 0.798 µM) | 2 (≈ 6.38 µM) | 1 (≈ 3.19 µM) | 2 (≈ 6.38 µM) | 16 (≈ 51.1 µM) | 2 (≈ 6.38 µM) | 2 (≈ 6.38 µM) | 4 (≈ 12.8 µM) |
| C[C@@H](O)[C@H]1C(=O)N2C(C(=O)O)=C(CN3C[C@@H](O)C[C@H]3C(N)=O)S[C@H]12 | > 64 | 2 (≈ 5.6 µM) | 0.25 (≈ 0.7 µM) | 2 (≈ 5.6 µM) | 0.25 (≈ 0.7 µM) | 8 (≈ 22.4 µM) | 0.12 (≈ 0.336 µM) | 2 (≈ 5.6 µM) | 0.5 (≈ 1.4 µM) | 0.5 (≈ 1.4 µM) | 16 (≈ 44.8 µM) | 2 (≈ 5.6 µM) | 1 (≈ 2.8 µM) | 2 (≈ 5.6 µM) |
| C[C@@H](O)[C@H]1C(=O)N2C(C(=O)O)=C(CN3C[C@@H](O)C[C@@H]3C(N)=O)S[C@H]12 | > 64 | 1 (≈ 2.8 µM) | 0.12 (≈ 0.336 µM) | 1 (≈ 2.8 µM) | 0.25 (≈ 0.7 µM) | 16 (≈ 44.8 µM) | 0.06 (≈ 0.168 µM) | 1 (≈ 2.8 µM) | 0.5 (≈ 1.4 µM) | 1 (≈ 2.8 µM) | 32 (≈ 89.5 µM) | 1 (≈ 2.8 µM) | 1 (≈ 2.8 µM) | 1 (≈ 2.8 µM) |
| C[C@@H](O)[C@H]1C(=O)N2C(C(=O)O)=C(CN(C)CCC(N)=O)S[C@H]12 | > 64 | 1 (≈ 3.04 µM) | 0.12 (≈ 0.364 µM) | 2 (≈ 6.07 µM) | 0.12 (≈ 0.364 µM) | 2 (≈ 6.07 µM) | 0.06 (≈ 0.182 µM) | 1 (≈ 3.04 µM) | 2 (≈ 6.07 µM) | 0.5 (≈ 1.52 µM) | 16 (≈ 48.6 µM) | 1 (≈ 3.04 µM) | 1 (≈ 3.04 µM) | 1 (≈ 3.04 µM) |
| C[C@@H](O)[C@H]1C(=O)N2C(C(=O)O)=C(CN(C)C(Cc3ccccc3)C(N)=O)S[C@H]12 (some centres not stated) | > 64 | – | 0.12 (≈ 0.296 µM) | 1 (≈ 2.47 µM) | 0.12 (≈ 0.296 µM) | 2 (≈ 4.93 µM) | 0.015 (≈ 0.037 µM) | – | > 64 | 16 (≈ 39.5 µM) | 4 (≈ 9.86 µM) | > 64 | 32 (≈ 78.9 µM) | > 64 |
| C[C@@H](O)[C@H]1C(=O)N2C(C(=O)O)=C(CN(C)CC(=O)N(C)C)S[C@H]12 | > 64 | 1 (≈ 2.91 µM) | 0.25 (≈ 0.728 µM) | 1 (≈ 2.91 µM) | – | 4 (≈ 11.6 µM) | 0.12 (≈ 0.349 µM) | 0.5 (≈ 1.46 µM) | 4 (≈ 11.6 µM) | 0.5 (≈ 1.46 µM) | – | 1 (≈ 2.91 µM) | 1 (≈ 2.91 µM) | 0.5 (≈ 1.46 µM) |
| C[C@@H](O)[C@H]1C(=O)N2C(C(=O)O)=C(CN3CCC(C(N)=O)CC3)S[C@H]12 | > 64 | 2 (≈ 5.63 µM) | 0.06 (≈ 0.169 µM) | 2 (≈ 5.63 µM) | 0.12 (≈ 0.338 µM) | 2 (≈ 5.63 µM) | 0.015 (≈ 0.0422 µM) | 2 (≈ 5.63 µM) | 1 (≈ 2.81 µM) | 2 (≈ 5.63 µM) | 16 (≈ 45 µM) | 2 (≈ 5.63 µM) | 2 (≈ 5.63 µM) | 2 (≈ 5.63 µM) |
| C[C@@H](O)[C@H]1C(=O)N2C(C(=O)O)=C(CN3C[C@H](O)C[C@@H]3C(N)=O)S[C@H]12 | > 64 | 2 (≈ 5.6 µM) | 0.25 (≈ 0.7 µM) | 2 (≈ 5.6 µM) | 0.25 (≈ 0.7 µM) | 8 (≈ 22.4 µM) | 0.25 (≈ 0.7 µM) | 2 (≈ 5.6 µM) | 0.5 (≈ 1.4 µM) | 2 (≈ 5.6 µM) | 32 (≈ 89.5 µM) | 2 (≈ 5.6 µM) | 2 (≈ 5.6 µM) | 2 (≈ 5.6 µM) |
| C[C@@H](O)[C@H]1C(=O)N2C(C(=O)O)=C(CN3CCCC(C(N)=O)C3)S[C@H]12 (some centres not stated) | > 64 | 4 (≈ 11.3 µM) | 0.06 (≈ 0.169 µM) | 4 (≈ 11.3 µM) | 0.12 (≈ 0.338 µM) | 2 (≈ 5.63 µM) | 0.06 (≈ 0.169 µM) | 4 (≈ 11.3 µM) | 1 (≈ 2.81 µM) | 4 (≈ 11.3 µM) | 32 (≈ 90 µM) | 4 (≈ 11.3 µM) | 4 (≈ 11.3 µM) | 8 (≈ 22.5 µM) |
| C[C@H](C(N)=O)N(C)CC1=C(C(=O)O)N2C(=O)[C@H]([C@@H](C)O)[C@H]2S1 | > 64 | 1 (≈ 3.04 µM) | 0.03 (≈ 0.0911 µM) | 2 (≈ 6.07 µM) | 0.06 (≈ 0.182 µM) | 2 (≈ 6.07 µM) | 0.06 (≈ 0.182 µM) | 0.25 (≈ 0.759 µM) | 2 (≈ 6.07 µM) | 0.12 (≈ 0.364 µM) | 2 (≈ 6.07 µM) | 0.25 (≈ 0.759 µM) | 0.25 (≈ 0.759 µM) | 0.12 (≈ 0.364 µM) |
| C[C@@H](O)[C@H]1C(=O)N2C(C(=O)O)=C(CN(CC(N)=O)CC(N)=O)S[C@H]12 | > 64 | 0.5 (≈ 1.4 µM) | 0.12 (≈ 0.335 µM) | 0.25 (≈ 0.698 µM) | 0.25 (≈ 0.698 µM) | 1 (≈ 2.79 µM) | 0.06 (≈ 0.167 µM) | 0.25 (≈ 0.698 µM) | 0.5 (≈ 1.4 µM) | 0.12 (≈ 0.335 µM) | > 64 | 0.25 (≈ 0.698 µM) | 0.25 (≈ 0.698 µM) | 0.25 (≈ 0.698 µM) |
| C[C@@H](O)[C@H]1C(=O)N2C(C(=O)O)=C(CN3CCC[C@H]3C(=O)O)S[C@H]12 | > 64 | 8 (≈ 23.4 µM) | 0.03 (≈ 0.0876 µM) | 16 (≈ 46.7 µM) | 1 (≈ 2.92 µM) | 32 (≈ 93.5 µM) | 0.5 (≈ 1.46 µM) | 4 (≈ 11.7 µM) | 32 (≈ 93.5 µM) | 2 (≈ 5.84 µM) | > 64 | 32 (≈ 93.5 µM) | 8 (≈ 23.4 µM) | 8 (≈ 23.4 µM) |
| CCN(CC(N)=O)CC1=C(C(=O)O)N2C(=O)[C@H]([C@@H](C)O)[C@H]2S1 | > 64 | 1 (≈ 3.04 µM) | 0.06 (≈ 0.182 µM) | 1 (≈ 3.04 µM) | – | 2 (≈ 6.07 µM) | 0.06 (≈ 0.182 µM) | 0.5 (≈ 1.52 µM) | 2 (≈ 6.07 µM) | 0.5 (≈ 1.52 µM) | – | 1 (≈ 3.04 µM) | 0.5 (≈ 1.52 µM) | 0.5 (≈ 1.52 µM) |
| CCCCOC(=O)CN(C)CC1=C(C(=O)O)N2C(=O)[C@H]([C@@H](C)O)[C@H]2S1 | > 64 | > 64 | 0.5 (≈ 1.34 µM) | 1 (≈ 2.68 µM) | 0.5 (≈ 1.34 µM) | 16 (≈ 43 µM) | 0.25 (≈ 0.671 µM) | > 64 | > 64 | 32 (≈ 85.9 µM) | 8 (≈ 21.5 µM) | > 64 | > 64 | > 64 |
| C[C@@H](O)[C@H]1C(=O)N2C(C(=O)O)=C(CN(C)CC(=O)NCC(N)=O)S[C@H]12 | > 64 | 0.5 (≈ 1.34 µM) | 0.25 (≈ 0.671 µM) | 1 (≈ 2.69 µM) | 0.25 (≈ 0.671 µM) | 4 (≈ 10.7 µM) | 0.12 (≈ 0.322 µM) | 0.5 (≈ 1.34 µM) | 1 (≈ 2.69 µM) | 0.25 (≈ 0.671 µM) | 8 (≈ 21.5 µM) | 0.5 (≈ 1.34 µM) | 0.5 (≈ 1.34 µM) | 0.5 (≈ 1.34 µM) |
| COC(=O)[C@@H]1CCCN1CC1=C(C(=O)O)N2C(=O)[C@H]([C@@H](C)O)[C@H]2S1 | > 64 | 8 (≈ 22.4 µM) | 0.25 (≈ 0.701 µM) | 2 (≈ 5.61 µM) | 0.25 (≈ 0.701 µM) | 4 (≈ 11.2 µM) | 0.12 (≈ 0.337 µM) | 8 (≈ 22.4 µM) | 4 (≈ 11.2 µM) | 4 (≈ 11.2 µM) | 8 (≈ 22.4 µM) | 8 (≈ 22.4 µM) | 8 (≈ 22.4 µM) | 4 (≈ 11.2 µM) |
